Source: PubChem
OX1R antag-1: blocks the human orexin 1 receptor | O43613 | OX1R-expressing cells, FRET antagonist read-out | inhibition, % at 6.6 µM | actives 1.8% (n = 330,000); in the data active = inhibition mostly above about 38%, no sharp cut-off; inactive = mostly below about 40%;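 note: 0% = agonist challenge alone and 100% = reference antagonist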
OX1R antag-2: blocks the human orexin 1 receptor | O43613 | CHO/OX1R cells, Fluo-8 calcium fluorescence, orexin A | inhibition, % at 5 µM | actives 0.43% (n = 330,000);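 active = inhibition above its plate's threshold, mean inhibition of all tested compounds on the plate plus 3 SD, cut at about 37% in these data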;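 note: 0% = orexin A challenge wells and 100% = SB-334867-A antagonist wells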
GPR7 antagonist: blocks human GPR7 receptor signaling. GPR7-expressing cells, fluorescence antagonist assay. inhibition, % at 4.4 µM. actives 1.1% (n = 290,000); in the data active = inhibition above about 16%, passing the limit was not always enough;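 note: cells stimulated with the agonist NPW; 0% = agonist with vehicle and 100% = vehicle without agonist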
Target sequence (P48145 whole entry, looked up): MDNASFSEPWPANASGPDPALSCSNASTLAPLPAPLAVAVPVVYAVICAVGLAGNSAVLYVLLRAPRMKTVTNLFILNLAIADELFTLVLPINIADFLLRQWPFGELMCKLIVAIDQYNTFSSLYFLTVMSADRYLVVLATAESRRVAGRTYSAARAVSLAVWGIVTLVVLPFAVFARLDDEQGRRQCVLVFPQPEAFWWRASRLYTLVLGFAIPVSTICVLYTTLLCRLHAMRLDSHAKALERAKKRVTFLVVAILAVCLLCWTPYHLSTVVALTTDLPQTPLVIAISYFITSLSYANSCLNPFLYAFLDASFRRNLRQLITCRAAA
CHO parental Ca: counter-screen for OX1R antagonists: effect in parental CHO cells | parental CHO-K1, ATP-induced calcium, Fluo-8 fluorescence | inhibition, % at 5.6 µM | actives 0.63% (n = 330,000) | AID 463079;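 active = inhibition above that plate's mean sample inhibition plus 3 SD, cut at about 26% in these data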;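 note: 0% = ATP-challenged DMSO wells and 100% = DMSO wells without ATP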
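Test system: untransfected parental CHO cell line; also added: ATP stimulus; dosing: 5.6 µM, single dose; signal: calcium-sensitive Fluo-8 fluorescence; measure: percent inhibition of ATP-evoked calcium rise, normalized to controls; benchmarks: low control ATP plus DMSO, high control DMSO only; replication: one well per compound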
GalR3 antag: blocks the human galanin receptor 3 | inhibition, % at 3 µM | HEK293 GalR3-CNG cAMP membrane potential fluorescence; galR3 body fused to GalR1 C-terminus | O60755 | actives 0.44% (n = 360,000);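 active = inhibition above the screen-wide average plus 3 SD, cut at about 13% in these data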;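 note: forskolin and galanin both at EC90 stimulate the cells; cAMP rise reported by CNG channel membrane potential dye signal; 0% = forskolin plus galanin with DMSO and 100% = forskolin alone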
GalR3 antag conf: confirmation of human galanin receptor 3 antagonists | HEK293 GalR3 CNG cAMP biosensor, membrane potential fluorescence; galR3 fused to GalR1 carboxy tail; challenged with forskolin and galanin at EC90 | inhibition, % at 3 µM | actives 59% (n = 1,600) | shares compounds with GalR3 antag;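 active = inhibition above the primary screen's cutoff, the mean inhibition of all screened compounds plus 3 SD, cut at about 13% in these data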;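 note: 0% = forskolin plus galanin and 100% = forskolin alone with DMSO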
HEK-CNG parental: counter-screen for GalR3 antagonists: nonspecific agonists in parental HEK-CNG cells. activation, % at 3 µM. shares compounds with GalR3 antag. AID 652268. actives 10% (n = 1,600). HEK293-CNG parental cells, cAMP membrane potential fluorescence; normalised: DMSO wells 0%, forskolin wells 100%; in the data active = activation above about 1.3%
Active calls of the source: *; ! = not confirmed by another sample. An excerpt weighted towards active compounds, which were near 3.1% of everything screened.

Screening COc1ccc([C@H]2C[C@H](n3cc(COC(=O)c4ccccc4)nn3)[C@@H](O)CN2Cc2cccs2)cc1 returned GalR3 antag 0.
CC1(C)C[C@H]2C3=CCC4[C@@]5(C)CC[C@H](O[C@@H]6O[C@H](C(=O)O)[C@@H](O)[C@H](O)[C@H]6O)[C@@](C)(CO)C5CC[C@@]4(C)[C@]3(C)C[C@H](O)[C@@]2(CO)[C@@H](O)[C@@H]1O (some centres not stated) was read as OX1R antag-1 3, OX1R antag-2 -16, CHO parental Ca -11 and GalR3 antag 0.
For CCn1c(=N)n(CC(O)c2ccccc2)c2ccccc21 (configuration not stated) the results were OX1R antag-1 15, OX1R antag-2 -11, GPR7 antagonist -6, CHO parental Ca -11 and GalR3 antag -6.
Screening CN(C)c1nc2c(c(=O)[nH]c(=O)n2C)n1CCCc1ccccc1 returned OX1R antag-1 9, OX1R antag-2 -13, GPR7 antagonist -19, CHO parental Ca -11 and GalR3 antag -7.
For COc1ccc(C(O)c2nccc3cc(OC)c(OC)cc23)cc1OC (configuration not stated) the results were OX1R antag-1 10, OX1R antag-2 -24, GPR7 antagonist -21, CHO parental Ca -10, GalR3 antag 17*, GalR3 antag conf 1 and HEK-CNG parental 0.
`COc1cc2c(cc1OC)C(c1ccc3c(c1)OCO3)C1=C(CC(C)(C)CC1=O)N2` (configuration not stated) gave OX1R antag-1 18, OX1R antag-2 -25, GPR7 antagonist -10, CHO parental Ca -11, GalR3 antag 13*, GalR3 antag conf 29* and HEK-CNG parental 1.
For Cc1nn(CC(=O)NC(=O)NC2CCCCC2C)c(=O)c(C#N)c1C (configuration not stated) the results were OX1R antag-1 6, OX1R antag-2 -16, CHO parental Ca -15 and GalR3 antag -2.
`COc1ccccc1OCC(=O)Nc1c2c(nn1-c1ccc(C)cc1)CS(=O)(=O)C2` gave OX1R antag-1 10, OX1R antag-2 -21, CHO parental Ca 6 and GalR3 antag 0.
Screening Cc1ccccc1C1c2[nH]c3ccccc3c2C[C@H]2C(=O)N(c3ccccc3C(=O)NCCCN3CCOCC3)C(=O)N12 (some centres not stated) returned OX1R antag-1 8, OX1R antag-2 -30, GPR7 antagonist 1, CHO parental Ca -22 and GalR3 antag -9.
Screening Nc1nonc1-n1nnc(C(=O)N/N=C/c2ccncc2)c1-c1ccccc1 returned OX1R antag-1 20, OX1R antag-2 -16, GPR7 antagonist -13, CHO parental Ca -10 and GalR3 antag -9.
`CCOc1cc(C(C(=O)NCC2CCCO2)N(C(=O)Cn2nnc3ccccc32)c2ccccc2C(C)=O)ccc1O` (configuration not stated) gave OX1R antag-1 2, OX1R antag-2 -27, GPR7 antagonist -14, CHO parental Ca -11, GalR3 antag 15*, GalR3 antag conf 14* and HEK-CNG parental 0.
Screening O=C(C(=O)N1CCC(Cc2ccccc2)CC1)c1ccccc1 returned GalR3 antag 16*!, GalR3 antag conf -2 and HEK-CNG parental 0.
Screening O=C(Nc1ccc(Br)c(C(F)(F)F)c1)c1ccccc1 returned OX1R antag-1 31, OX1R antag-2 -6, GPR7 antagonist -3, CHO parental Ca -19 and GalR3 antag -6.
Screening COc1ccc(N2C(=O)c3ccccc3NC2c2ccc(OC)c(Cn3cc([N+](=O)[O-])cn3)c2)cc1 (configuration not stated) returned OX1R antag-1 13, OX1R antag-2 -21, GPR7 antagonist -9, CHO parental Ca -11, GalR3 antag 59*, GalR3 antag conf 24* and HEK-CNG parental 0.
Screening COc1ccc(Cl)cc1NC(=O)Nc1ccccc1SC returned OX1R antag-1 23, OX1R antag-2 -3, GPR7 antagonist 12, CHO parental Ca 2, GalR3 antag conf 11 and HEK-CNG parental 0.
